Experimental data as given in PubChem BioAssay.
The source made the active and inactive calls.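 Rule for the calls, unless noted: active = GFP response above 150% of the DMSO level; inconclusive = fewer than 70 events counted for a yeast strain; inactive = the rest.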

Key:
[1] = RPL19A-GFP modulators, yeast TOR pathway, confirmation, cell-based, S. cerevisiae, flow cytometry, cherry picks, mother/daughter gates (AID 2270;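 active = GFP response below 50% of the DMSO control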); conditions: S. cerevisiae RPL19A-GFP strain, 3 h, at 10 µM, stronger effect = lower value, 100 = same GFP as DMSO wells
[2] = LAP4-GFP expression modulators in yeast, confirmation, cell-based, cherry picks, flow cytometry, mother/daughter gates (AID 2271;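 active = GFP response above 150% of the DMSO control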;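 note: ratio of sample to DMSO plate mean so 100% equals DMSO level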); conditions: S. cerevisiae LAP4-GFP strain, 3 h, at 10 µM, stronger effect = higher value, 100 means same as DMSO control
Outline: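 System – GFP-fusion yeast strain · Amount – 0.2 OD600 cells · Buffer or medium – SC growth medium · Dosing – single test-compound dose, 10 µM final · Schedule – 3 h treatment at 30 °C with rotation · Detection – GFP by flow cytometry · Read-out – per-gate (all, mother, daughter) GFP response vs DMSO · Benchmarks – positive rapamycin (400 ng/mL), negative DMSO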

[3] = modulators of MEP2-GFP levels in yeast, confirmation, S. cerevisiae, flow cytometry GFP, cherry picks (AID 2272;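 active = GFP response above 150% of the DMSO control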;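 note: ratio of well signal to plate DMSO mean so 100% equals DMSO level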); conditions: S. cerevisiae MEP2-GFP strain, 3 h, at 10 µM, stronger effect = higher value
[4] = AGP1-GFP expression modulators, hit retest, confirmation, cell-based, flow cytometry, S. cerevisiae, cherry picks (AID 2273);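 note: median GFP channel fluorescence over the whole cell population gate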; conditions: S. cerevisiae AGP1-GFP strain, 3 h, at 10 µM
[5] = modulators of CIT2-GFP expression in yeast, confirmation, S. cerevisiae, GFP fusion, cherry picks, mother/daughter gates (AID 2274); conditions: S. cerevisiae CIT2-GFP strain, flow cytometry, 3 h, at 10 µM, stronger effect = higher value
[6] = measured here: daughter cell gate
[7] = measured here: mother cell gate
[8] = measured here: daughter cell gate response
[9] = measured here: mother cell gate response

| SMILES | GFP response vs DMSO [1] | GFP response vs DMSO [1, 6] [%] | GFP response vs DMSO [1, 7] [%] | GFP response relative to DMSO [2] | GFP response relative to DMSO [2, 8] [%] | GFP response relative to DMSO [2, 9] [%] | GFP response vs DMSO [3] | GFP response, % of DMSO [4] | GFP response, % of DMSO [5] | GFP response, % of DMSO [5, 6] [%] | GFP response, % of DMSO [5, 7] [%] |
| --- | --- | --- | --- | --- | --- | --- | --- | --- | --- | --- | --- |
| COC(=O)c1ccc(Sc2ccccn2)c([N+](=O)[O-])c1 | 97.8% (inactive) | 101 | 97.7 | 99.5% (inactive) | 101 | 100 | 109% (inactive) | 98% (inactive) | 105% (inactive) | 105 | 104 |
| COc1cc(-c2nc3ccccn3c2NCC2CCCO2)ccc1O (stereo unspecified) | 102% (inactive) | 106 | 102 | 93% (inactive) | 95 | 88.7 | 106% (inactive) | 103% (inactive) | 106% (inactive) | 108 | 104 |
| COc1ccc(C2=NN(S(C)(=O)=O)C(c3ccc4nccnc4c3)C2)cc1 (stereo unspecified) | 101% (inactive) | 99.8 | 102 | 99.8% (inactive) | 103 | 103 | 102% (inactive) | 97.6% (inactive) | 92.6% (inactive) | 93.2 | 91.2 |
| Cc1ccc(S(=O)(=O)N(Cc2ccc(F)cc2)Cc2ccco2)cc1 | 97.6% (inactive) | 96.7 | 97.7 | 102% (inactive) | 105 | 104 | 103% (inactive) | 97.9% (inactive) | 97.2% (inactive) | 99.3 | 98.2 |
| Cc1ccccc1C(=O)NNC(=S)NC(=O)c1ccc(Cl)cc1Cl | 104% (inactive) | 105 | 104 | 143% (inactive) | 124 | 140 | 118% (inactive) | 97.1% (inactive) | 101% (inactive) | 109 | 94.5 |
| COc1ccccc1CN1C(=O)c2cccc3cccc(c23)C1=O | 100% (inactive) | 100 | 100 | 91.9% (inactive) | 90.7 | 91.6 | 104% (inactive) | 108% (inactive) | 99.3% (inactive) | 100 | 98 |
| Cc1ccc(-c2nc3ccccn3c2NC(=O)c2ccco2)cc1 | 94.9% (inactive) | 96.4 | 95 | 98.9% (inactive) | 97.5 | 98.4 | 101% (inactive) | 98.4% (inactive) | 104% (inactive) | 103 | 104 |
| O=S(=O)(c1ccc(Cl)cc1)c1snnc1-c1ccccc1 | 93.7% (inactive) | 92.2 | 96.6 | 126% (inactive) | 123 | 129 | 98.8% (inactive) | 102% (inactive) | 95.9% (inactive) | 92.1 | 96.7 |
| Cc1ccc(N2C(=O)C(Cl)=C(Nc3c(C)n(C)n(-c4ccccc4)c3=O)C2=O)cc1 | 96.9% (inactive) | 93.9 | 96.1 | 101% (inactive) | 101 | 101 | 101% (inactive) | 105% (inactive) | 100% (inactive) | 103 | 100 |
| O=C(Nc1cccc(O)c1)c1ccc(Br)cc1 | 96% (inactive) | 97 | 97.2 | 98.8% (inactive) | 96.5 | 100 | 102% (inactive) | 103% (inactive) | 102% (inactive) | 102 | 100 |
| O=C1c2ccsc2SCCN1Cc1cccc(F)c1 | 96% (inactive) | 95.7 | 96.8 | 103% (inactive) | 102 | 104 | 92.6% (inactive) | 89.9% (inactive) | 87.2% (inactive) | 90.2 | 84.6 |
| Cc1ccc(-n2ncc(C#N)c2/N=C/N(C)C)cc1 | 103% (inactive) | 101 | 103 | 101% (inactive) | 101 | 103 | 107% (inactive) | 94.2% (inactive) | 94.4% (inactive) | 92 | 79.7 |
| COc1ccc(N2CCN(C(=O)C3CCCN(S(=O)(=O)c4ccc(C)cc4)C3)CC2)cc1 (stereo unspecified) | 95.2% (inactive) | 97.4 | 93.4 | 103% (inactive) | 104 | 104 | 105% (inactive) | 97.3% (inactive) | 103% (inactive) | 97.4 | 105 |
| Nc1nc(SCC(=O)Nc2cc(C(F)(F)F)ccc2N2CCOCC2)n[nH]1 | 99% (inactive) | 99.9 | 97.9 | 101% (inactive) | 101 | 98.3 | 105% (inactive) | 101% (inactive) | 99.7% (inactive) | 99.1 | 98.5 |
| COC(=O)CCS(=O)(=O)c1nc(-c2ccccc2)cc(C(F)(F)F)n1 | 100% (inactive) | 102 | 95.8 | 168% (active) | 161 | 170 | 136% (inactive) | 130% (inactive) | 102% (inactive) | 110 | 93.7 |
| COc1cccc(/C=N\NC(=O)c2cc(OCC(F)(F)F)ccc2OCC(F)(F)F)c1 | 98.6% (inactive) | 99.1 | 97.9 | 94.1% (inactive) | 92.8 | 92.9 | 100% (inactive) | 96% (inactive) | 99.7% (inactive) | 101 | 98.5 |
| COc1ccc(C(=O)NNC(=S)NC(=O)/C=C/c2cccs2)cc1 | 106% (inactive) | 109 | 104 | 201% (active) | 173 | 198 | 120% (inactive) | 121% (inactive) | 108% (inactive) | 112 | 100 |
| COc1ccccc1CNC(=O)CS(=O)Cc1nc(-c2ccc(OC)c(OC)c2)oc1C (stereo unspecified) | 97.2% (inactive) | 97.4 | 98 | 96.7% (inactive) | 97.6 | 96.1 | 105% (inactive) | 97.6% (inactive) | 104% (inactive) | 108 | 103 |
| C/C(CC(=O)Nc1cc(C)ccn1)=N\NC(=O)c1cccc(F)c1 | 98.6% (inactive) | 97.5 | 98.7 | 97.4% (inactive) | 97.2 | 99.3 | 100% (inactive) | 94.1% (inactive) | 93.9% (inactive) | 94.8 | 93.4 |
| CN1CC(=O)NC1=NC(=O)C12CC3CC(CC(C3)C1)C2 | 95% (inactive) | 93.9 | 96 | 102% (inactive) | 97.9 | 103 | 97.5% (inactive) | 92.3% (inactive) | 93.5% (inactive) | 94.6 | 92.1 |
| Cc1cccc(N2C(=O)CC(Sc3nc(C)c4c(n3)CCCC4)C2=O)c1 (stereo unspecified) | 96.8% (inactive) | 95.4 | 97.2 | 94.1% (inactive) | 94.4 | 95.1 | 102% (inactive) | 95% (inactive) | 99.7% (inactive) | 99.1 | 99.7 |
| CCc1sc(C(=O)N2CCc3ccccc32)cc1C | 94.9% (inactive) | 93.3 | 94.6 | 114% (inactive) | 111 | 114 | 99.3% (inactive) | 96.8% (inactive) | 87.5% (inactive) | 85.2 | 88.2 |
| Cc1c([N+](=O)[O-])cnc(Sc2ccccc2)c1[N+](=O)[O-] | 100% (inactive) | 96.9 | 98.9 | 124% (inactive) | 120 | 127 | 102% (inactive) | 97.6% (inactive) | 101% (inactive) | 101 | 99.7 |
| O=S(=O)(Nc1ccc(Br)cc1)c1cccc2nonc12 | 97.4% (inactive) | 97.5 | 98.3 | 96.5% (inactive) | 95 | 95.6 | 99.5% (inactive) | 93.8% (inactive) | 97.8% (inactive) | 98.3 | 95.6 |
| CCOC(=O)CNc1c(-c2ccc(OC)cc2)nc2ccc(Cl)cn12 | 100% (inactive) | 98.4 | 101 | 99.8% (inactive) | 98.7 | 102 | 97.8% (inactive) | 99.2% (inactive) | 95.2% (inactive) | 93.2 | 93.4 |
| Cc1ccc(-c2ccc(CCC(=O)O)o2)cc1 | 102% (inactive) | 95.9 | 101 | 147% (inactive) | 139 | 150 | 95.7% (inactive) | 94.8% (inactive) | 90% (inactive) | 85 | 90.2 |
